≈ marks a conversion by molar mass, not a printed value.
Experiments:
[1] = SRB cytotoxicity assay, MDCK cells; format: cell-based, canine; conditions: dog
Summary of the method: (§1)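 HeLa cells were grown in DMEM; CaSki and MDCK in RPMI-1640. All media had 10% FBS and 1% antibiotic–antimycotic, at 37 °C, 5% CO2. Cells seeded at 5×10^3/well overnight, triplicate, then given four concentrations for 48 h. Untreated cells served as control. SRB staining: ice-cold 70% acetone fixation, 0.4% SRB, Tris solubilisation, A540. IC50 from cancer lines, CC50 from MDCK, TI derived.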

[2] = DPPH radical scavenging assay; conditions: 30 min, absorbance at 517 nm, triplicate, mean ± SD
Summary of the method: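 DPPH dissolved in methanol (180 µL) mixed with 20 µL methanolic compound solutions at 0.1, 1, 10 and 100 μg/mL. Mixture shaken, held 30 min at room temperature in dark, A517. Controls: methanol blank, ascorbic acid positive. Triplicate. % scavenging = (A blank − A test)/A blank × 100; IC50 from concentration–scavenging plot.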

[3] = test system: Hela cancer cell; experiment: SRB anticancer assay, Hela cells; format: cell-based, Human
Summary of the method: as §1

[4] = ABTS radical scavenging assay; conditions: 10 min, absorbance at 734 nm, triplicate, mean ± SD
Summary of the method: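 ABTS•+ formed from 7 mM ABTS in water plus 2.45 mM potassium persulfate, kept dark at room temperature 12–16 h, then diluted in methanol to A734 0.70 ± 0.02 at 30 °C. Methanolic compound dilutions (20 µL) added to 180 µL radical, 10 min in dark, A734. Controls: methanol blank, ascorbic acid reference. Fresh radical each run. Triplicate. % scavenging versus blank gives IC50.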

[5] = FRAP assay; conditions: for FRAP (10 μg/mL): absorbance at 593 nm, 30 min, triplicate
Summary of the method: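 Working reagent: 300 mM acetate buffer pH 3.6, 10 mM TPTZ in 40 mM HCl, and 20 mM FeCl3·6H2O, mixed 10:1:1 and warmed to 37 °C. Methanolic samples reacted 30 min. Ascorbic acid in water used as standard, methanol as blank. Fe²⁺–TPTZ complex read at 593 nm. Triplicate, mean reported.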

[6] = test system: Caski cancer cell; experiment: SRB anticancer assay, Caski cells; format: cell-based
Summary of the method: as §1

Structure (SMILES)	CC50 at 48 h [1] [µg/mL]	IC50 DPPH [2] [µg/mL]	TI (therapeutic index) ([3]; CC50 MDCK / IC50 Hela)	IC50 ([3]; Homo sapiens, HeLa, 48 h, read-out: IC50 Hela) [µg/mL]	IC50 ABTS [4] [µg/mL]	FRAP (10 μg/mL) [5]	TI (therapeutic index) ([6]; CC50 MDCK / IC50 Caski)	IC50 ([6]; Homo sapiens, Ca-Ski, 48 h, read-out: IC50 Caski) [µg/mL]	FRAP absorption value ([5]; Fe3+ reducing power) [nm]
COc1ccc2cc3[n+](cc2c1OC)CCc1cc2c(cc1-3)OCO2 [Berberine]	113.8 ± 0.51	33.16 ± 1.60	25.29	4.5 ± 0.08	86.29 ± 2.11	0.001 ± 0.66	20.17	5.64 ± 0.11	
O=C1O[C@H]([C@@H](O)CO)C(O)=C1O [Ascorbic acid]		10.75 ± 0.66 (≈ 61 µM)			4.760 ± 0.05 (≈ 27 µM)	2.140 ± 0.78			2.140

Source: PMC5198934 (Saudi Journal of Biological Sciences, 2015)
